# Data as given in ChEMBL document CHEMBL4118256, “Second Generation of Mannich Base-Type Derivatives with in Vivo Activity against Trypanosoma cruzi” (J Med Chem, 2018).
# Activity calls are given as the source filed them. The rule behind the calls is not given here.
# Assays:
# Mus musculus [1] = assay: (§1) Nephrotoxicity in Balb/c mouse infected with Trypanosoma cruzi MHOM/Pe/2011/Arequipa DTU 5 trypamastigotes assessed as increase in urea level in serum at 100 mg/kg, po once daily for 5 consecutive days starting from day 10 post infection measured on day 127 post infection by biochemical analysis relative to control; assay type: toxicity, organism-based; conditions: in vivo
# Mus musculus [2] = assay: as §1, with “Hepatotoxicity” for “Nephrotoxicity”, “change” for “increase”, “ratio of serum […] to GPT” for “urea”, “level” for “level in serum”; assay type: toxicity, organism-based; conditions: in vivo
# Trypanosoma cruzi [3] = assay: Antitrypanosomal activity against Trypanosoma cruzi MHOM/Pe/2011/Arequipa DTU 5 epimastigotes assessed as effect on parasite glycolytic pathway by measuring decrease in succinate excretion at IC25 after 72 hrs by 1H NMR method; assay type: functional, organism-based
# Method in brief: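 Arequipa epimastigotes exposed at IC25 for 72 h alongside an untreated control. Excreted catabolites were analysed by 1H NMR, and each peak is reported as % variation versus the control. Three separate determinations.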
# Trypanosoma cruzi [4] = assay: (§2) Antitrypanosomal activity against Trypanosoma cruzi MHOM/Pe/2011/Arequipa DTU 5 trypamastigotes infected in Balb/c mouse assessed as reduction in parasitaemia reactivation in adipose tissue at 100 mg/kg, po pretreated once daily for 5 consecutive days starting from day 75 post infection followed by cyclophosphamide-induced immunosuppression on day 100 post infection every 4 days for a maximum of 3 doses measured on day 127 post infection by PCR method; assay type: functional; parameters: scale not given: the % may be the effect or the level left
# Method in brief: (§3)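 Necropsy on day 127 pi after oral treatment and cyclophosphamide immunosuppression. Tissue DNA was amplified by PCR targeting the ~300 bp T. cruzi SOD gene, 200 nM each primer, 30 cycles with 55.5 °C annealing. Products run on 2 % agarose; positive organs counted out of six mice.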
# Mus musculus [5] = assay: as §1, with “Cardiotoxicity” for “Nephrotoxicity”, “decrease” for “increase in urea level”, “serum LDH level” for “serum”, “[…],” for “100 mg/kg,”, “16” for “127”; assay type: toxicity, organism-based; parameters: scale not given: the % may be the effect or the level left; conditions: in vivo
# Method in brief: (§4)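 Serum clinical chemistry in Arequipa-infected female BALB/c mice. Oral 20 mg·kg-1 per day for 5 days, started day 10 or day 75 pi. Samples taken at day 16 pi or day 81 pi, and on necropsy day. Markers: CK-MB and LDH (U/L), AST, ALT and alkaline phosphatase (U/L), total bilirubin. Results scored relative to infected untreated controls; uninfected reference n = 15.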
# Mus musculus [6] = assay: as §1, with “Hepatotoxicity” for “Nephrotoxicity”, “decrease” for “increase”, “ratio of serum ALT to GPT” for “urea”, “level” for “level in serum”; assay type: toxicity, organism-based; parameters: scale not given: the % may be the effect or the level left; conditions: in vivo
# Mus musculus [7] = assay: (§5) Hepatotoxicity in Balb/c mouse infected with Trypanosoma cruzi MHOM/Pe/2011/Arequipa DTU 5 trypamastigotes assessed as change in alkaline phosphatase level at […], po once daily for 5 consecutive days starting from day 75 post infection measured on day 81 post infection by biochemical analysis relative to control; assay type: toxicity, organism-based; conditions: in vivo; method in brief: as §4
# Mus musculus [8] = assay: Toxicity in Balb/c mouse assessed as death at 20 mg/kg, po once daily for 5 consecutive days starting from day 10 post infection; assay type: organism-based; conditions: in vivo
# Method in brief: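 Female BALB/c mice (8-10 weeks, 20-25 g), groups of six, infected i.p. with 5 x 10^5 Arequipa bloodstream trypomastigotes. Dosing was oral, 20 mg·kg-1 per day for 5 days, given as a 2 mg·mL-1 suspension in 5% DMSO/0.5% hydroxypropyl methylcellulose. Treatment started day 10 pi (acute phase) or day 75 pi (chronic phase). Deaths and body-mass loss were monitored during and after treatment.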
# Mus musculus [9] = assay: Toxicity in Balb/c mouse assessed as reduction in body mass at 20 mg/kg, po once daily for 5 consecutive days starting from day 10 post infection relative to control; assay type: organism-based; parameters: scale not given: the % may be the effect or the level left; conditions: in vivo
# Trypanosoma cruzi [10] = assay: Antitrypanosomal activity against Trypanosoma cruzi MHOM/Pe/2011/Arequipa DTU 5 trypamastigotes infected in Balb/c mouse assessed as reduction in parasitaemia reactivation at 20 mg/kg, po pretreated once daily for 5 consecutive days starting from day 75 post infection followed by cyclophosphamide-induced immunosuppression on day 100 post infection every 4 days for a maximum of 3 doses measured up to 1 week post immunosuppression by Neubauer chamber method; assay type: functional; parameters: scale not given: the % may be the effect or the level left
# Method in brief: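 Female BALB/c mice (8-10 weeks, 20-25 g), groups of six, infected i.p. with 5 x 10^5 bloodstream trypomastigotes in 0.2 mL PBS; oral dosing 20 mg·kg-1 per day for 5 days in 5% DMSO/0.5% HPMC vehicle. After day 100 pi, cyclophosphamide 200 mg·kg-1 i.p. every 4 days, up to three doses. Within 1 week after the last dose, fresh-blood bloodstream trypomastigotes counted in a Neubauer chamber. Reactivation expressed relative to untreated infected controls.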
# Trypanosoma cruzi [11] = assay: as §2, with “in heart” for “in adipose”, “at 20” for “at 100”, “day 10” for “day 75”; assay type: functional; parameters: scale not given: the % may be the effect or the level left; method in brief: as §3
# Trypanosoma cruzi [12] = assay: as §2, with “in spleen” for “in adipose”, “at 20” for “at 100”, “day 10” for “day 75”; assay type: functional; parameters: scale not given: the % may be the effect or the level left
# Trypanosoma cruzi [13] = assay: Antitrypanosomal activity against Trypanosoma cruzi MHOM/Pe/2011/Arequipa DTU 5 trypamastigotes infected in Balb/c mouse assessed as reduction in Ig-G level in serum at 20 mg/kg, po once daily for 5 consecutive days starting from day 10 post infection measured on day 100 post infection by ELISA; assay type: functional, organism-based
# Method in brief: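 Female BALB/c mice (8-10 weeks, 20-25 g), six per group, infected i.p. with 5 x 10^5 Arequipa bloodstream trypomastigotes. Compound was given orally once daily for 5 days from day 10 or day 75 pi, at 20 mg·kg-1 per day in 5 % DMSO/0.5 % HPMC. Anti-T. cruzi IgG in serum was measured by ELISA with Fe-SOD antigen, read as OD 490 nm.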
# Mus musculus [14] = assay: as §1, with “decrease” for “increase”, “20” for “100”; assay type: toxicity, organism-based; parameters: scale not given: the % may be the effect or the level left; conditions: in vivo
# Mus musculus [15] = assay: as §1, with “decrease” for “increase”, “uric acid” for “urea”, “20” for “100”, “75” for “10”, “81” for “127”; assay type: toxicity, organism-based; parameters: scale not given: the % may be the effect or the level left; conditions: in vivo
# Mus musculus [16] = assay: as §1, with “decrease” for “increase”, “uric acid” for “urea”, “20” for “100”, “75” for “10”; assay type: toxicity, organism-based; parameters: scale not given: the % may be the effect or the level left; conditions: in vivo
# Mus musculus [17] = assay: as §1, with “Hepatotoxicity” for “Nephrotoxicity”, “ratio of serum AST to GOT” for “urea”, “level” for “level in serum”, “20” for “100”; assay type: toxicity, organism-based; conditions: in vivo
# Mus musculus [18] = assay: as §1, with “Hepatotoxicity” for “Nephrotoxicity”, “ratio of serum AST to GOT” for “urea”, “level” for “level in serum”, “20” for “100”, “75” for “10”; assay type: toxicity, organism-based; conditions: in vivo
# Mus musculus [19] = assay: as §1, with “Hepatotoxicity” for “Nephrotoxicity”, “change” for “increase”, “ratio of serum ALT to GPT” for “urea”, “level” for “level in serum”, “20” for “100”; assay type: toxicity, organism-based; conditions: in vivo; method in brief: as §4
# Mus musculus [20] = assay: Hepatotoxicity in Balb/c mouse infected with Trypanosoma cruzi MHOM/Pe/2011/Arequipa DTU 5 trypamastigotes assessed as increase in alkaline phosphatase level at 20 mg/kg, po once daily for 5 consecutive days starting from day 10 post infection measured on day 16 post infection by biochemical analysis relative to control; assay type: toxicity, organism-based; conditions: in vivo
# Mus musculus [21] = assay: as §1, with “Hepatotoxicity” for “Nephrotoxicity”, “ratio of serum ALT to GPT” for “urea”, “level” for “level in serum”; assay type: toxicity, organism-based; conditions: in vivo
# Mus musculus [22] = assay: as §5, with “10” for “75”, “16” for “81”; assay type: toxicity, organism-based; conditions: in vivo; method in brief: as §4
smiles,measurement,setting,value
COc1ccc(C(=O)CCN2CCN(c3ccc(F)cc3)CC2)cc1,Activity,Mus musculus [1],<= 10%
same,Activity,Mus musculus [2],< 10%
same,Activity,Trypanosoma cruzi [3],Active
COc1ccc(C(=O)CCN2CCN(c3ccc(Cl)cc3)CC2)cc1,Activity,Trypanosoma cruzi [4],78%
same,Activity,Mus musculus [5],<= 20%
same,Activity,Mus musculus [6],<= 10%
same,Activity,Mus musculus [7],< 10%
O=C(Cn1ccnc1[N+](=O)[O-])NCc1ccccc1 [BENZNIDAZOLE],Activity,Mus musculus [8],Non-Toxic
same,Activity,Mus musculus [9],> 10%
same,Activity,Trypanosoma cruzi [10],51%
same,Activity,Trypanosoma cruzi [11],33%
same,Activity,Trypanosoma cruzi [12],33%
same,Activity,Trypanosoma cruzi [13],Active
same,Activity,Mus musculus [14],<= 30%
same,Activity,Mus musculus [15],> 40%
same,Activity,Mus musculus [16],<= 20%
same,Activity,Mus musculus [17],> 40%
same,Activity,Mus musculus [18],<= 10%
same,Activity,Mus musculus [19],< 10%
same,Activity,Mus musculus [20],<= 20%
COc1ccc(C(=O)CCN2CCN(c3ccc([N+](=O)[O-])cc3)CC2)cc1,Activity,Mus musculus [21],<= 30%
same,Activity,Mus musculus [22],< 10%
